Experimental data from ChEMBL document CHEMBL1157867, “Synthesis of substituted acridinyl pyrazoline derivatives and their evaluation for anti-inflammatory activity” (Eur J Med Chem, 2010).

Tests used:
[1] = system: Rattus norvegicus; assay: Antiinflammatory activity in Charles Foster albino rat assessed as carrageenan-induced paw edema at 50 mg/kg, po administered 1 hr before carrageenan challenge measured after 3 hrs relative to control; type: functional
Method in brief: (§1)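 Charles-Foster albino rats of either sex, pregnant females excluded, 70–95 days old, 120–175 g, food and water ad libitum. Groups of six. Compounds in propylene glycol given orally 1 h before 0.05 mL of 1% carrageenan in 0.9% saline, injected under the plantar aponeurosis of the right hind paw. Paw volume read by plethysmometer before and 3 h after injection. Inhibition (%) = (1 − Vt/Vc) × 100.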

[2] = system: Mus musculus; assay: Analgesic activity in albino mouse assessed as decrease in acetic acid-induced writhing at 50 mg/kg, ip administered 30 mins before acetic acid challenge measured after 1 hr relative to control; type: functional; set-up: scale not given: the % may be the effect or the level left; details: route intraperitoneal
Method in brief: (§2)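 Mice of 15–25 g; compounds dissolved in propylene glycol. Acetic acid 0.5%, 0.25 mL/mouse, injected intraperitoneally 30 min after dosing. Mean number of writhes per group counted, and percent decrease versus control calculated after 60 min.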

[3] = Toxicity in ip dosed albino mouse; type: organism-based; details: in vivo, read-out: ALD50
Method in brief: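 Acute lethal dose (ALD50) determined in albino mice of 15–25 g, given food pellets and water ad libitum. Compounds were dissolved in propylene glycol. The procedure followed a previously published method.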

[4] = system: Mus musculus; assay: Analgesic activity in albino mouse assessed as decrease in acetic acid-induced writhing at 25 mg/kg, ip administered 30 mins before acetic acid challenge measured after 1 hr relative to control; type: functional; set-up: scale not given: the % may be the effect or the level left; details: route intraperitoneal; method in brief: as §2
[5] = system: Rattus norvegicus; assay: Antiinflammatory activity in Charles Foster albino rat assessed as carrageenan-induced paw edema at 25 mg/kg, po administered 1 hr before carrageenan challenge measured after 3 hrs relative to control; type: functional; method in brief: as §1
[6] = system: Mus musculus; assay: Analgesic activity in albino mouse assessed as decrease in acetic acid-induced writhing at 100 mg/kg, ip administered 30 mins before acetic acid challenge measured after 1 hr relative to control; type: functional; set-up: scale not given: the % may be the effect or the level left; details: route intraperitoneal; method in brief: as §2
[7] = system: Rattus norvegicus; assay: Antiinflammatory activity in Charles Foster albino rat assessed as carrageenan-induced paw edema at 100 mg/kg, po administered 1 hr before carrageenan challenge measured after 3 hrs relative to control; type: functional; method in brief: as §1

SMILES	Activity [1] [%]	Activity [2] [%]	LD50 [3] [mg/kg]	Activity [4] [%]	Activity [5] [%]	Activity [6] [%]	Activity [7] [%]
CC1=NN(c2c3ccccc3nc3c(Cl)cc(Cl)cc23)C(=O)C1	17.6	14.7	> 1000	–	–	–	–
O=C1CC(CSc2nnc(-c3ccncc3)o2)=NN1c1c2ccccc2nc2ccccc12	24.1	25.9	> 1000	–	–	–	–
COc1ccc2nc3ccccc3c(N3N=C(C)CC3=O)c2c1	11.5	10.8	> 1000	–	–	–	–
COc1ccc2nc3ccccc3c(N3N=C(CBr)CC3=O)c2c1	13.5	15.9	> 1000	–	–	–	–
CC1=NN(c2c3ccccc3nc3ccc(Cl)cc23)C(=O)C1	13.5	12.6	> 1000	–	–	–	–
O=C1CC(CBr)=NN1c1c2ccccc2nc2c(Cl)cc(Cl)cc12	20.7	18.6	> 1000	–	–	–	–
O=C1CC(CBr)=NN1c1c2ccccc2nc2ccc(Br)cc12	17.1	13.6	> 1000	–	–	–	–
CC(=O)Oc1ccccc1C(=O)O [ASPIRIN]	–	–	–	30.2	30.25	59.3	60.8
CC1=NN(c2c3ccccc3nc3ccccc23)C(=O)C1	10.8	8.6	> 1000	–	–	–	–
COc1cc(Cl)c2nc3ccccc3c(N3N=C(CBr)CC3=O)c2c1	18.6	16.3	> 1000	–	–	–	–
O=C1CC(CBr)=NN1c1c2ccccc2nc2ccccc12	12.8	13.2	> 1000	–	–	–	–
O=C1CC(CSc2nnc(-c3ccncc3)o2)=NN1c1c2ccccc2nc2ccc(Br)cc12	31.5	28.8	> 1000	–	–	–	–
CC1=NN(c2c3ccccc3nc3ccc(Br)cc23)C(=O)C1	12.6	12.9	> 1000	–	–	–	–
COc1cc(Cl)c2nc3ccccc3c(N3N=C(C)CC3=O)c2c1	14.4	13.4	> 1000	–	–	–	–
O=C1CC(CSc2nnc(-c3ccncc3)o2)=NN1c1c2ccccc2nc2c(Cl)cc(Cl)cc12	40.8	33.5	> 1000	30.6	32.1	42.4	–
O=C1CC(CSc2nnc(-c3ccncc3)o2)=NN1c1c2ccccc2nc2ccc(Cl)cc12	27.2	30.6	> 1000	–	–	–	–
CCCCC1C(=O)N(c2ccccc2)N(c2ccccc2)C1=O [PHENYLBUTAZONE]	–	–	–	31	31.4	42.6	63.4
O=C1CC(CBr)=NN1c1c2ccccc2nc2ccc(Cl)cc12	15.9	16.4	> 1000	–	–	–	–
COc1ccc2nc3ccccc3c(N3N=C(CSc4nnc(-c5ccncc5)o4)CC3=O)c2c1	31.2	29.7	> 1000	–	–	–	–
